{
  "source": "ChEMBL document CHEMBL1136933",
  "about": "(J Med Chem, 2009)",
  "key": {"[1]": {"biological_target": "T1, Muscarinic acetylcholine receptor M4 (Rattus norvegicus) (UniProt P08485)", "T1 sequence (whole entry)": "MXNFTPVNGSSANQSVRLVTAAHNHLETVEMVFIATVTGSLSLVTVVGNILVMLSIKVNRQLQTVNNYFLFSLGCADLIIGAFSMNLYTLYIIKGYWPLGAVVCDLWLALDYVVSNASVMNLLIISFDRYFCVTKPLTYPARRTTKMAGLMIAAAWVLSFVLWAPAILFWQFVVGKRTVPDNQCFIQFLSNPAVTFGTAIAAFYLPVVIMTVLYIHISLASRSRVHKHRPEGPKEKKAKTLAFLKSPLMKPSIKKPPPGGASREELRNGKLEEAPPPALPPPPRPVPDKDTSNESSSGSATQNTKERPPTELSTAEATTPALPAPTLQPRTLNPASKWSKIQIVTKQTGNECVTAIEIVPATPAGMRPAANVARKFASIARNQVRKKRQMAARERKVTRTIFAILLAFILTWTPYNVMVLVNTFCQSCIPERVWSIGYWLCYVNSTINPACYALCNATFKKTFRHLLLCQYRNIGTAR", "assay": "Activation of rat muscarinic M4 receptor expressed in CHO cells coexpressing chimeric Gqi5 protein assessed as potentiation of acetylcholine-induced intracellular Ca2+ mobilization up to 30 uM", "type": "functional, cell-based"}, "[2]": {"assay": "Apparent oral clearance in Sprague-Dawley rat plasma at 10 mg/kg, ip", "type": "ADME, organism-based", "design": "dose 10 mg/kg", "summary_of_the_method": "(§1)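 Male Sprague-Dawley rats (225-250 g) dosed ip at 10 mg/kg as a 5 mg/ml micro-suspension in 10% Tween 80 in sterile water. Plasma and brain sampled at 0.5, 1, 3 and 6 h, three animals per time point. Quantified by protein precipitation and LC-MS/MS against an internal standard. Brain values corrected for residual blood. PK parameters derived by noncompartmental analysis.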"}, "Homo sapiens": {"organism": "Homo sapiens", "assay": "Selectivity ratio of EC50 for human muscarinic M3 receptor to EC50 for human muscarinic M5 receptor"}, "[3]": {"assay": "Apparent oral volume of distribution in Sprague-Dawley rat plasma at 10 mg/kg, ip", "type": "ADME, organism-based", "design": "dose 10 mg/kg", "conditions": "read-out: Vc/F", "summary_of_the_method": "as §1"}, "[4]": {"assay": "Tmax in Sprague-Dawley rat plasma at 10 mg/kg, ip", "type": "ADME, organism-based", "design": "dose 10 mg/kg, route intraperitoneal", "summary_of_the_method": "as §1"}, "[5]": {"assay": "Tmax in Sprague-Dawley rat brain at 10 mg/kg, ip", "type": "ADME, organism-based", "design": "dose 10 mg/kg, route intraperitoneal", "summary_of_the_method": "as §1"}, "[6]": {"biological_target": "T2, Muscarinic acetylcholine receptor M5 (Homo sapiens) (UniProt P08912)", "T2 sequence (whole entry)": "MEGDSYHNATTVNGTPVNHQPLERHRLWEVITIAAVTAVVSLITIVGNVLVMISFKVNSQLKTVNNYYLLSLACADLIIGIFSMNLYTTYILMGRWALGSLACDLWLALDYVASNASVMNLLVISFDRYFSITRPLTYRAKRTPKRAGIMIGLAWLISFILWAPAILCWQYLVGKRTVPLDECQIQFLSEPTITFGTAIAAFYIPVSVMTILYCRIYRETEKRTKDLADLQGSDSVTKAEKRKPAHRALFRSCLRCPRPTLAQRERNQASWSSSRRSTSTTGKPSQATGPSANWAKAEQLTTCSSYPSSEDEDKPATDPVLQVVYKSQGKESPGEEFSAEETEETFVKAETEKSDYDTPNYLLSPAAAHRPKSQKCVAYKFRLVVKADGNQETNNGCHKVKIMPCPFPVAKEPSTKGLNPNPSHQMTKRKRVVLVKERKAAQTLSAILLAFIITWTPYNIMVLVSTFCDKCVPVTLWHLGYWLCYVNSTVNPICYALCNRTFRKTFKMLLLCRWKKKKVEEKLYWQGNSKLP", "assay": "Displacement of [3H]NMS from human muscarinic M5 receptor expressed in CHO cells coexpressing Gq protein up to 30 uM by scintillation counting", "type": "cell-based"}, "[7]": {"biological_target": "T2, Muscarinic acetylcholine receptor M5 (Homo sapiens)", "assay": "Activation of human muscarinic M5 receptor expressed in CHO cells coexpressing Gq protein assessed as increase in acetylcholine affinity at 30 uM by [3H]NMS competition binding assay relative to control", "type": "cell-based"}, "[8]": {"biological_target": "T3, Muscarinic acetylcholine receptor M1 (Rattus norvegicus, UniProt P08482)", "T3 sequence (P08482 whole entry)": "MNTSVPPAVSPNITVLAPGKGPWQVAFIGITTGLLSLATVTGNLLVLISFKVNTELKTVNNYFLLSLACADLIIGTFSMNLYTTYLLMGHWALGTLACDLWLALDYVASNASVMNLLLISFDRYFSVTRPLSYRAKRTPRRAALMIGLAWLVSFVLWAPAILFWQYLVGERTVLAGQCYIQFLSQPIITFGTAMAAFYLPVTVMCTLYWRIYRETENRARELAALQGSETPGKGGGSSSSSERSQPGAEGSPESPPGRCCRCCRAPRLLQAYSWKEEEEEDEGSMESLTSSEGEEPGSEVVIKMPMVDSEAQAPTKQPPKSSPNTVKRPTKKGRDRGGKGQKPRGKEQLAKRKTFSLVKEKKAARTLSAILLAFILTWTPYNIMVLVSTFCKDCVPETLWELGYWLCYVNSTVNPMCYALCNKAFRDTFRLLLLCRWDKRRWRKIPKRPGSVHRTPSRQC", "assay": "Activation of rat muscarinic M1 receptor expressed in CHO cells co-expressing Gq protein assessed as potentiation of acetylcholine-induced intracellular Ca2+ mobilization", "type": "functional, cell-based"}, "[9]": {"assay": "Selectivity ratio of EC50 for rat muscarinic M4 receptor to EC50 for human muscarinic M5 receptor"}, "[10]": {"assay": "Cmax in Sprague-Dawley rat brain at 10 mg/kg, ip within 1 hr", "type": "ADME, organism-based", "design": "dose 10 mg/kg, route intraperitoneal", "summary_of_the_method": "as §1"}, "[11]": {"biological_target": "T2, Muscarinic acetylcholine receptor M5 (Homo sapiens)", "assay": "Intrinsic activity at human muscarinic M5 receptor expressed in CHO cells coexpressing Gq protein up to 30 uM by calcium mobilization assay in absence of acetylcholine", "type": "functional, cell-based"}},
  "note": "Calls of active or inactive are those of the source. The rule behind the calls is not given here.",
  "data": [
    {"smiles": "COc1ccc(CN2C(=O)C(=O)c3cc(OC(F)(F)F)ccc32)cc1", "values": [
      {"measurement": "Activity", "setting": "[1]", "result": "inactive"},
      {"measurement": "CL/F", "setting": "[2]", "result": 145, "unit": "mL/min"},
      {"measurement": "Ratio EC50", "setting": "Homo sapiens", "result": "> 30"},
      {"measurement": "Vd/F", "setting": "[3]", "result": 59.6, "unit": "L/kg"},
      {"measurement": "Tmax", "setting": "[4]", "result": 1, "unit": "h"},
      {"measurement": "Tmax", "setting": "[5]", "result": 30, "unit": "min"},
      {"measurement": "Activity", "setting": "[6]", "result": "inactive"},
      {"measurement": "fold change (FC)", "setting": "[7]", "result": 10},
      {"measurement": "EC50", "setting": "[8]", "result": "> 30", "unit": "µM"},
      {"measurement": "Ratio EC50", "setting": "[9]", "result": "> 30"},
      {"measurement": "Cmax", "setting": "[10]", "result": 43.1, "unit": "ng/mL"},
      {"measurement": "Activity", "setting": "[11]", "result": "inactive"}
    ]}
  ]
}
